Usually IC50 stands for the concentration needed to halve the response being measured. In general, inhibition refers to the share of the control response that was lost under treatment. In general, Ki refers to the dissociation constant of the complex between target and ligand, obtained from inhibition or displacement.

Assay [1] has as its target T1, NAD-dependent protein deacetylase sirtuin-1 (Homo sapiens, UniProt Q96EB6).
T1 sequence (Q96EB6 whole entry): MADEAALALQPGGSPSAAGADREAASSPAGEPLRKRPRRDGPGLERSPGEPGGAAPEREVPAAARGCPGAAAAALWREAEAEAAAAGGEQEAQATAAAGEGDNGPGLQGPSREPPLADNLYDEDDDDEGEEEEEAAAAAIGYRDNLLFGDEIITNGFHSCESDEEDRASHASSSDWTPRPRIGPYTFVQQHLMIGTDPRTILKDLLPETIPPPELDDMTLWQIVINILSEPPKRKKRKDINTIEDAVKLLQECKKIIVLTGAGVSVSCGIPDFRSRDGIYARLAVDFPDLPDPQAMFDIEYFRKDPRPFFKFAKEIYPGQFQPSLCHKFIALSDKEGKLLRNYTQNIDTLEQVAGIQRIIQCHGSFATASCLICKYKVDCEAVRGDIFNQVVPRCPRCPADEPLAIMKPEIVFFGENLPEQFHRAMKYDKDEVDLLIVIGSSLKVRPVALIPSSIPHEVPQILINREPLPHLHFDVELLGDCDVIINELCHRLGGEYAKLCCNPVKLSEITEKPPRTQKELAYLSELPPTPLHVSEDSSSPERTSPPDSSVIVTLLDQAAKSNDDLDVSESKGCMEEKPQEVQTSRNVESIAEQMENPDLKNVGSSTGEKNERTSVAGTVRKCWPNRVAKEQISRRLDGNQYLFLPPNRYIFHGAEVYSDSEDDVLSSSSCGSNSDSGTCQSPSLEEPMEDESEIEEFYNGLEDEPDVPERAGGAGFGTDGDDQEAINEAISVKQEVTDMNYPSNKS
In words: Inhibition of human SIRT1. In short, it runs like this: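 Compounds were pre-incubated with human SIRT about 10 min before substrate addition, then developer added. Read ex 360/em 460 nm; activity relative to DMSO; sigmoidal 10-dose IC50, n = 2; suramin positive control.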

Assay [2] has as its target T2, NAD-dependent protein deacetylase sirtuin-2 (Homo sapiens) (UniProt Q8IXJ6).
T2 sequence (whole entry): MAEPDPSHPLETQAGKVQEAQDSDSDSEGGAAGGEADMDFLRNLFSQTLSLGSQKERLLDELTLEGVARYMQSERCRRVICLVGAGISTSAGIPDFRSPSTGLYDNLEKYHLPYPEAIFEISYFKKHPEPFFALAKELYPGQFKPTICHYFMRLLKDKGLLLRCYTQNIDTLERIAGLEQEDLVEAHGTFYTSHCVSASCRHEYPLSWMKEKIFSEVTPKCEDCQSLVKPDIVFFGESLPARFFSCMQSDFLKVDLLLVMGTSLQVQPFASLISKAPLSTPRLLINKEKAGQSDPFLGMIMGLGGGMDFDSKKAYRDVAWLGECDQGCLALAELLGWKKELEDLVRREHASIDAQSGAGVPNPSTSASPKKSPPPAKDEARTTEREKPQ
Nature of the assay: Inhibition of SIRT2 in human MCF7 cells assessed as increase in alpha-tubulin K40 acetylation level at 10 to 50 uM after 24 hrs in presence of TSA by Western blot analysis. Format: cell-based. In outline:
(§1)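 MCF-7 cells (ATCC, authenticated) kept in DMEM with 10% FCS, penicillin/streptomycin and 2 mM glutamine at 37 °C under 10% CO2. Treated 24 h with compound at 0, 1, 10, 20, 30 or 50 μM plus 50 nM TSA to block non-sirtuin HDACs. NP40 lysates (20 μg protein, BCA-quantified) run on SDS-PAGE and Western blotted for acetyl-K40 α-tubulin, total α-tubulin and β-actin; ECL detection.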

Assay [3] addresses T2, NAD-dependent protein deacetylase sirtuin-2 (Homo sapiens). Nature of the assay: Inhibition of SIRT2 in human MCF7 cells assessed as increase in alpha-tubulin K40 acetylation level at 1 to 50 uM after 24 hrs in presence of TSA by Western blot analysis. Format: cell-based. In outline: as §1
In general terms: In western blotting, separated proteins are transferred to a membrane and probed.

Assay [4] shares this target. In words: Inhibition of recombinant human C-terminal His-tagged SIRT2 (50 to 389 end residues) expressed in Escherichia coli at 10 uM using p53 derived (379 to 382 residues) fluorogenic peptide substrate RHKK(Ac)-AMC preincubated for 10 mins followed by substrate addition in presence of NAD+ by fluorescence assay relative to control. In outline: (§2)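 Two-step fluorogenic assay with p53 379–382 RHKK(Ac)-AMC. Compound (from 10 mM DMSO stock) preincubated ~10 min with human SIRT before substrate addition. Developer then releases fluorophore, read at ex 360/em 460 nm.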

The species named for assay [5] is Homo sapiens. In words: Selectivity ratio of IC50 for recombinant human N-terminal His-tagged SIRT1 (1 to 747 end residues) expressed in Escherichia coli to IC50 for recombinant human C-terminal His-tagged SIRT2 (50 to 389 end residues) expressed in Escherichia coli.
Assay [6] addresses T3, NAD-dependent protein deacetylase sirtuin-2 (Homo sapiens, UniProt Q8IXJ6).
T3 sequence (Q8IXJ6 whole entry): T2 sequence (whole entry)
In words: Inhibition of recombinant human C-terminal His-tagged SIRT2 (50 to 389 end residues) expressed in Escherichia coli in presence of NAD+ by enzyme coupled SIRT-Glo assay.

Assay [7] addresses NAD-dependent protein deacylase sirtuin-5, mitochondrial (Homo sapiens, UniProt Q9NXA8). In words: Inhibition of recombinant human N-terminal His-tagged SIRT5 (37 to 310 end residues) expressed in Escherichia coli using Ac-K(Succ)-AMC as substrate in presence of NAD+ by fluorescence assay.
The target in assay [8] is T4, NAD-dependent protein deacetylase sirtuin-3, mitochondrial (Homo sapiens, UniProt Q9NTG7).
T4 sequence (Q9NTG7 whole entry): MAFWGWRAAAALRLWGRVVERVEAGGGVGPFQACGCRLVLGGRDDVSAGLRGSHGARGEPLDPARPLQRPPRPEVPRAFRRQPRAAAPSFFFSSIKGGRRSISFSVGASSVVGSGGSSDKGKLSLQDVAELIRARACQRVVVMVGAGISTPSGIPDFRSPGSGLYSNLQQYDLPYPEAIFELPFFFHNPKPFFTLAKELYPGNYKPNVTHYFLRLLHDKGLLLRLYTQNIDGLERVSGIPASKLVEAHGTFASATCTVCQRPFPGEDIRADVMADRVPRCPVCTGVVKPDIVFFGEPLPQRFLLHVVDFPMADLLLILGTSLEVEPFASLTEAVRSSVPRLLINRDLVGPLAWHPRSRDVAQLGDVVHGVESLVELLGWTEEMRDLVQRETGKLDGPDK
Nature of the assay: Inhibition of recombinant human N-terminal GST-tagged SIRT3 (101 to 399 residues) expressed in Escherichia coli using p53 derived (379 to 382 residues) fluorogenic peptide substrate RHKK(Ac)-AMC) preincubated for 10 mins followed by substrate addition in presence of NAD+ by fluorescence assay.

For assay [9], the target named is T3, NAD-dependent protein deacetylase sirtuin-2. In words: Inhibition of recombinant human C-terminal His-tagged SIRT2 (50 to 389 end residues) expressed in Escherichia coli using tubulin-K40 peptide in presence of NAD+.
Assay [10] is filed under the species Homo sapiens. In words: Selectivity ratio of IC50 for recombinant human N-terminal GST-tagged SIRT3 (101 to 399 residues) expressed in Escherichia coli to IC50 for recombinant human C-terminal His-tagged SIRT2 (50 to 389 end residues) expressed in Escherichia coli.
Assay [11] deals with T2, NAD-dependent protein deacetylase sirtuin-2 (Homo sapiens). In words: Inhibition of SIRT2 in human MCF7 cells assessed as increase in alpha-tubulin K40 acetylation level at 50 uM after 24 hrs in presence of TSA by Western blot analysis. Format: cell-based. In outline: as §1
Assay [12] shares this target. In words: Inhibition of SIRT2 in human MCF7 cells assessed as increase in alpha-tubulin K40 acetylation level at 20 uM after 24 hrs in presence of TSA by Western blot analysis. Format: cell-based. In short, it runs like this: as §1
Assay [13] concerns the target T1, NAD-dependent protein deacetylase sirtuin-1. Nature of the assay: Inhibition of recombinant human N-terminal His-tagged SIRT1 (1 to 747 end residues) expressed in Escherichia coli using p53 derived (379 to 382 residues) fluorogenic peptide substrate RHKK(Ac)-AMC preincubated for 10 mins followed by substrate addition in presence of NAD+ by fluorescence assay. In outline: as §2

Assay [14] has the same target. In words: Inhibition of human SIRT1 (133 to 747 residues) using (Z-Lys(Acetyl)-AMC) as substrate after 4 hrs in presence of NAD+ by fluorescence assay.
For assay [15], the target named is NAD-dependent protein deacylase sirtuin-6 (Homo sapiens, UniProt Q8N6T7). In words: Inhibition of human SIRT6 (13 to 308 residues) using Ac-EALPKK(Myristoyl)TGG-NH2 as substrate after 10 mins in presence of NAD+ by fluorescence assay.
Chain of NAD-dependent protein deacylase sirtuin-6 (Q8N6T7 whole entry, the tested form may be a part): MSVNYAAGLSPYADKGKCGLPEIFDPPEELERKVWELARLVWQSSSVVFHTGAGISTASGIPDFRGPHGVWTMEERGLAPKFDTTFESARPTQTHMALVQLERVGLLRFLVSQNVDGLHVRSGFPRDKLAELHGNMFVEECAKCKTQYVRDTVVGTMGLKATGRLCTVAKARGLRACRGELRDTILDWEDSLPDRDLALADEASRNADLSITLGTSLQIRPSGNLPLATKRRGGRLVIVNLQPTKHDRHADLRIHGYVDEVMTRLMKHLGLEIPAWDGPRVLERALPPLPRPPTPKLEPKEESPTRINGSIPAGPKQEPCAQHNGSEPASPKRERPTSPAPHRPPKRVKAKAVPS

Active and inactive are the calls of the source. No cut-off for these calls is given here. Bounds are passed on as bounds.

Chain of NAD-dependent protein deacylase sirtuin-5, mitochondrial (Q9NXA8 whole entry): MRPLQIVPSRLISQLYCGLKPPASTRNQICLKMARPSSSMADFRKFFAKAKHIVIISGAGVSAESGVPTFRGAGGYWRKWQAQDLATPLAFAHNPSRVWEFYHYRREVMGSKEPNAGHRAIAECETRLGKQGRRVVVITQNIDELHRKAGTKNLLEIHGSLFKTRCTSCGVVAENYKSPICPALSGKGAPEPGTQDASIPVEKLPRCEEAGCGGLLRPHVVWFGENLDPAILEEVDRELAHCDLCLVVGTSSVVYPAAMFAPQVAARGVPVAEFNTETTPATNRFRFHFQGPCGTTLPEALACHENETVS

The compound `N#C/C(=C\c1ccc(-c2cc(Cl)ccc2Cl)o1)C(=O)Nc1cccc2ncccc12` yielded an IC50 in assay [1] of more than 50 µM. In assay [2], the inhibition result is “Active”.
Consider `O=c1c2c3c(sc2ncn1Cc1ccccc1)CC(NCC1CCCO1)CC3` (stereo not given), for which, in assay [3], the inhibition result is “inactive”. In addition, in assay [4], the inhibition was 22%.
Regarding `COc1ccc2ccccc2c1Cn1cnc2sc3c(c2c1=O)CCC(NCc1cccnc1)C3` (stereo not given), the Ratio IC50 in assay [5] and in [10] was more than 100 each time. Besides, the IC50 in assay [6] was 0.17 µM; in assay [7] it was more than 100 µM; in assay [8], more than 100 µM; in assay [13], more than 100 µM. In addition, the Ki in assay [9] came out at 0.62 µM. Besides, the inhibition result in assay [11] was “inactive”. The inhibition result in assay [12] was “Active”.
Take `Cc1cc(C)nc(SCC(=O)Nc2ncc(Cc3cccc4ccccc34)s2)n1`: the IC50 in [14] is more than 100 µM; in assay [15] it was more than 200 µM.

The values are drawn from ChEMBL document CHEMBL4004822, “Thienopyrimidinone Based Sirtuin-2 (SIRT2)-Selective Inhibitors Bind in the Ligand Induced Selectivity Pocket” (J Med Chem, 2017).
